Test results taken from ChEMBL document CHEMBL1177647, “Synthesis and characterization of novel phenylindoles as potential probes for imaging of β-amyloid plaques in the brain” (Bioorg Med Chem, 2010).

How the values were obtained:
[1] = system: Brain; test: Biodistribution in ddY mouse brain at 0.2 to 0.4 uCi, iv after 60 mins; assay type: ADME, organism-based; conditions: in vivo, 1 h
Outline: (§1)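 Radiotracer (0.2–0.4 μCi) given as a single tail-vein injection of 100 μL saline containing 10 μL ethanol to normal ddY mice (5 weeks old, 25–30 g). Mice were sacrificed at set times after injection. Organs were excised and weighed, and radioactivity was counted in an automatic gamma counter.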

[2] = system: Brain; test: Biodistribution in ddY mouse brain at 0.2 to 0.4 uCi, iv after 30 mins; assay type: ADME, organism-based; conditions: in vivo, 0.5 h; outline: as §1
[3] = system: Brain; test: Biodistribution in ddY mouse brain at 0.2 to 0.4 uCi, iv after 10 mins; assay type: ADME, organism-based; conditions: in vivo; outline: as §1
[4] = system: Brain; test: Biodistribution in ddY mouse brain at 0.2 to 0.4 uCi, iv after 2 mins; assay type: ADME, organism-based; conditions: in vivo; outline: as §1
[5] = system: Stomach; test: Biodistribution in ddY mouse stomach at 0.2 to 0.4 uCi, iv after 60 mins measured per gram of organ; assay type: ADME, organism-based; conditions: in vivo, 1 h; outline: as §1
[6] = system: Stomach; test: Biodistribution in ddY mouse stomach at 0.2 to 0.4 uCi, iv after 30 mins measured per gram of organ; assay type: ADME, organism-based; conditions: in vivo, 0.5 h; outline: as §1
[7] = system: Stomach; test: Biodistribution in ddY mouse stomach at 0.2 to 0.4 uCi, iv after 10 mins measured per gram of organ; assay type: ADME, organism-based; conditions: in vivo; outline: as §1
[8] = system: Stomach; test: Biodistribution in ddY mouse stomach at 0.2 to 0.4 uCi, iv after 2 mins measured per gram of organ; assay type: ADME, organism-based; conditions: in vivo; outline: as §1
[9] = system: Heart; test: Biodistribution in ddY mouse heart at 0.2 to 0.4 uCi, iv after 60 mins; assay type: ADME, organism-based; conditions: in vivo, 1 h; outline: as §1
[10] = system: Heart; test: Biodistribution in ddY mouse heart at 0.2 to 0.4 uCi, iv after 30 mins; assay type: ADME, organism-based; conditions: in vivo, 0.5 h; outline: as §1
[11] = system: Heart; test: Biodistribution in ddY mouse heart at 0.2 to 0.4 uCi, iv after 10 mins; assay type: ADME, organism-based; conditions: in vivo; outline: as §1
[12] = system: Heart; test: Biodistribution in ddY mouse heart at 0.2 to 0.4 uCi, iv after 2 mins; assay type: ADME, organism-based; conditions: in vivo; outline: as §1
[13] = system: Pancreas; test: Biodistribution in ddY mouse pancreas at 0.2 to 0.4 uCi, iv after 60 mins; assay type: ADME, organism-based; conditions: in vivo, 1 h; outline: as §1
[14] = system: Pancreas; test: Biodistribution in ddY mouse pancreas at 0.2 to 0.4 uCi, iv after 30 mins; assay type: ADME, organism-based; conditions: in vivo, 0.5 h; outline: as §1
[15] = system: Pancreas; test: Biodistribution in ddY mouse pancreas at 0.2 to 0.4 uCi, iv after 10 mins; assay type: ADME, organism-based; conditions: in vivo; outline: as §1
[16] = system: Pancreas; test: Biodistribution in ddY mouse pancreas at 0.2 to 0.4 uCi, iv after 2 mins; assay type: ADME, organism-based; conditions: in vivo; outline: as §1
[17] = system: Spleen; test: Biodistribution in ddY mouse spleen at 0.2 to 0.4 uCi, iv after 60 mins; assay type: ADME, organism-based; conditions: in vivo, 1 h; outline: as §1
[18] = system: Spleen; test: Biodistribution in ddY mouse spleen at 0.2 to 0.4 uCi, iv after 30 mins; assay type: ADME, organism-based; conditions: in vivo, 0.5 h; outline: as §1
[19] = system: Spleen; test: Biodistribution in ddY mouse spleen at 0.2 to 0.4 uCi, iv after 10 mins; assay type: ADME, organism-based; conditions: in vivo; outline: as §1
[20] = system: Spleen; test: Biodistribution in ddY mouse spleen at 0.2 to 0.4 uCi, iv after 2 mins; assay type: ADME, organism-based; conditions: in vivo; outline: as §1
[21] = system: Intestine; test: Biodistribution in ddY mouse intestine at 0.2 to 0.4 uCi, iv after 60 mins; assay type: ADME, organism-based; conditions: in vivo, 1 h; outline: as §1
[22] = system: Intestine; test: Biodistribution in ddY mouse intestine at 0.2 to 0.4 uCi, iv after 30 mins; assay type: ADME, organism-based; conditions: in vivo, 0.5 h; outline: as §1
[23] = system: Intestine; test: Biodistribution in ddY mouse intestine at 0.2 to 0.4 uCi, iv after 10 mins; assay type: ADME, organism-based; conditions: in vivo; outline: as §1
[24] = system: Intestine; test: Biodistribution in ddY mouse intestine at 0.2 to 0.4 uCi, iv after 2 mins; assay type: ADME, organism-based; conditions: in vivo; outline: as §1
[25] = system: Kidney; test: Biodistribution in ddY mouse kidney at 0.2 to 0.4 uCi, iv after 60 mins; assay type: ADME, organism-based; conditions: in vivo, 1 h; outline: as §1
[26] = system: Kidney; test: Biodistribution in ddY mouse kidney at 0.2 to 0.4 uCi, iv after 30 mins; assay type: ADME, organism-based; conditions: in vivo, 0.5 h; outline: as §1
[27] = system: Kidney; test: Biodistribution in ddY mouse kidney at 0.2 to 0.4 uCi, iv after 10 mins; assay type: ADME, organism-based; conditions: in vivo; outline: as §1
[28] = system: Kidney; test: Biodistribution in ddY mouse kidney at 0.2 to 0.4 uCi, iv after 2 mins; assay type: ADME, organism-based; conditions: in vivo; outline: as §1
[29] = system: Liver; test: Biodistribution in ddY mouse liver at 0.2 to 0.4 uCi, iv after 60 mins; assay type: ADME, organism-based; conditions: in vivo, 1 h; outline: as §1
[30] = system: Liver; test: Biodistribution in ddY mouse liver at 0.2 to 0.4 uCi, iv after 2 mins; assay type: ADME, organism-based; conditions: in vivo; outline: as §1
[31] = system: Liver; test: Biodistribution in ddY mouse liver at 0.2 to 0.4 uCi, iv after 10 mins; assay type: ADME, organism-based; conditions: in vivo; outline: as §1
[32] = system: Liver; test: Biodistribution in ddY mouse liver at 0.2 to 0.4 uCi, iv after 30 mins; assay type: ADME, organism-based; conditions: in vivo, 0.5 h; outline: as §1
[33] = system: Blood; test: Biodistribution in ddY mouse blood at 0.2 to 0.4 uCi, iv after 60 mins; assay type: ADME, organism-based; conditions: in vivo, 1 h; outline: as §1
[34] = system: Blood; test: Biodistribution in ddY mouse blood at 0.2 to 0.4 uCi, iv after 30 mins; assay type: ADME, organism-based; conditions: in vivo, 0.5 h; outline: as §1
[35] = system: Blood; test: Biodistribution in ddY mouse blood at 0.2 to 0.4 uCi, iv after 10 mins; assay type: ADME, organism-based; conditions: in vivo; outline: as §1
[36] = system: Blood; test: Biodistribution in ddY mouse blood at 0.2 to 0.4 uCi, iv after 2 mins; assay type: ADME, organism-based; conditions: in vivo; outline: as §1
[37] = Displacement of [125I]IMPY from amyloid beta42 by gamma counting

| Drug uptake [1] | Drug uptake [2] | Drug uptake [3] | Drug uptake [4] | Drug uptake [5] | Drug uptake [6] | Drug uptake [7] | Drug uptake [8] | Drug uptake [9] | Drug uptake [10] | Drug uptake [11] | Drug uptake [12] | Drug uptake [13] | Drug uptake [14] | Drug uptake [15] | Drug uptake [16] | Drug uptake [17] | Drug uptake [18] | Drug uptake [19] | Drug uptake [20] | Structure (SMILES) | further results |
| --- | --- | --- | --- | --- | --- | --- | --- | --- | --- | --- | --- | --- | --- | --- | --- | --- | --- | --- | --- | --- | --- |
| 1.16 % ID/g | 1.36 % ID/g | 2.07 % ID/g | 2.11 % ID/g | 3.06 %ID | 2.67 %ID | 1.38 %ID | 0.72 %ID | 1.06 % ID/g | 1.47 % ID/g | 2.97 % ID/g | 7.72 % ID/g | 1.29 % ID/g | 1.95 % ID/g | 3.94 % ID/g | 4.54 % ID/g | 2.02 % ID/g | 2.96 % ID/g | 3.43 % ID/g | 4.22 % ID/g | COc1ccc(-c2cc3cc([125I])ccc3[nH]2)cc1 | Drug uptake [21]: 20.35 % ID/g; Drug uptake [22]: 12.32 % ID/g; Drug uptake [23]: 6.85 % ID/g; Drug uptake [24]: 1.9 % ID/g; Drug uptake [25]: 2.05 % ID/g; Drug uptake [26]: 2.89 % ID/g; Drug uptake [27]: 4.96 % ID/g; Drug uptake [28]: 8.76 % ID/g; Drug uptake [29]: 8.22 % ID/g; Drug uptake [30]: 17.81 % ID/g; Drug uptake [31]: 13.96 % ID/g; Drug uptake [32]: 10.38 % ID/g; Drug uptake [33]: 0.74 % ID/g; Drug uptake [34]: 1.38 % ID/g; Drug uptake [35]: 1.97 % ID/g; Drug uptake [36]: 3.59 % ID/g |
| 1.82 % ID/g | 1.93 % ID/g | 2.62 % ID/g | 2.13 % ID/g | 1.62 %ID | 2.11 %ID | 1.97 %ID | 0.97 %ID | 1.36 % ID/g | 2.97 % ID/g | 5.84 % ID/g | 12.91 % ID/g | 2.22 % ID/g | 3.57 % ID/g | 5.59 % ID/g | 5.55 % ID/g | 2.39 % ID/g | 4.75 % ID/g | 7.09 % ID/g | 7.56 % ID/g | OCCOc1ccc(-c2cc3cc([125I])ccc3[nH]2)cc1 | Drug uptake [21]: 18.98 % ID/g; Drug uptake [22]: 11.32 % ID/g; Drug uptake [23]: 5.76 % ID/g; Drug uptake [24]: 1.97 % ID/g; Drug uptake [25]: 2.76 % ID/g; Drug uptake [26]: 6.77 % ID/g; Drug uptake [27]: 9.35 % ID/g; Drug uptake [28]: 11.93 % ID/g; Drug uptake [29]: 8.17 % ID/g; Drug uptake [30]: 17.69 % ID/g; Drug uptake [31]: 16.77 % ID/g; Drug uptake [32]: 13.42 % ID/g; Drug uptake [33]: 0.8 % ID/g; Drug uptake [34]: 1.26 % ID/g; Drug uptake [35]: 1.6 % ID/g; Drug uptake [36]: 4.07 % ID/g |
| – | – | – | – | – | – | – | – | – | – | – | – | – | – | – | – | – | – | – | – | CNc1ccc(-c2cc3cc(I)ccc3[nH]2)cc1 | Ki [37]: 27 nM |
| 0.83 % ID/g | 1.42 % ID/g | 1.68 % ID/g | 1.1 % ID/g | 1.68 %ID | 2.55 %ID | 1.34 %ID | 0.52 %ID | 1.88 % ID/g | 2.96 % ID/g | 3.59 % ID/g | 5.68 % ID/g | 1.27 % ID/g | 2.12 % ID/g | 2.87 % ID/g | 2.31 % ID/g | 5.89 % ID/g | 10.34 % ID/g | 19.67 % ID/g | 7.83 % ID/g | CNc1ccc(-c2cc3cc([125I])ccc3[nH]2)cc1 | Drug uptake [21]: 9.48 % ID/g; Drug uptake [22]: 8.54 % ID/g; Drug uptake [23]: 3.57 % ID/g; Drug uptake [24]: 0.97 % ID/g; Drug uptake [25]: 2.61 % ID/g; Drug uptake [26]: 3.84 % ID/g; Drug uptake [27]: 4.31 % ID/g; Drug uptake [28]: 5.53 % ID/g; Drug uptake [29]: 15.89 % ID/g; Drug uptake [30]: 22.85 % ID/g; Drug uptake [31]: 26.83 % ID/g; Drug uptake [32]: 23.07 % ID/g; Drug uptake [33]: 0.8 % ID/g; Drug uptake [34]: 1.36 % ID/g; Drug uptake [35]: 1.71 % ID/g; Drug uptake [36]: 3.77 % ID/g |
| 0.71 % ID/g | 0.96 % ID/g | 1.19 % ID/g | 1.19 % ID/g | 16.26 %ID | 17.77 %ID | 10.65 %ID | 4.03 %ID | 1.84 % ID/g | 1.87 % ID/g | 4.82 % ID/g | 8.08 % ID/g | 2.3 % ID/g | 3.1 % ID/g | 4.13 % ID/g | 5.21 % ID/g | 2.24 % ID/g | 2.6 % ID/g | 3.28 % ID/g | 4.13 % ID/g | CN(C)c1ccc(-c2cc3cc([125I])ccc3[nH]2)cc1 | Drug uptake [21]: 6.08 % ID/g; Drug uptake [22]: 4.52 % ID/g; Drug uptake [23]: 3.09 % ID/g; Drug uptake [24]: 1.8 % ID/g; Drug uptake [25]: 4.71 % ID/g; Drug uptake [26]: 4.58 % ID/g; Drug uptake [27]: 4.46 % ID/g; Drug uptake [28]: 9.49 % ID/g; Drug uptake [29]: 3.24 % ID/g; Drug uptake [30]: 10.2 % ID/g; Drug uptake [31]: 5.14 % ID/g; Drug uptake [32]: 3.55 % ID/g; Drug uptake [33]: 3.29 % ID/g; Drug uptake [34]: 3.68 % ID/g; Drug uptake [35]: 4.53 % ID/g; Drug uptake [36]: 6.18 % ID/g |
